# EP2 mod = modulates human prostaglandin E2 receptor EP2 signaling; EP2-expressing cells, cAMP HTRF FRET, PGE2 co-stimulation; induction, % at 25 µM; actives 0.83% (n = 260,000);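 active means compounds whose cAMP rise, as percent of the full-agonist control response, exceeds 60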;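 further: rat C6 glioma line stably carrying human EP2 under a CMV promoter; the protocol text gives 20 µM as final concentration; 100% = response of wells given 1 µM PGE2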
# EP2 antag = inhibitors of human EP2 prostaglandin E2 receptor; P43116; actives 0.52% (n = 260,000); inhibition, % at 25 µM; C6 glioma cells expressing human EP2, cAMP TR-FRET; cells stimulated with saturating PGE2;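 active means percent inhibition above 40 after rounding to a whole number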;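 further: rat C6 glioma host cells with rolipram phosphodiesterase inhibitor present; the protocol text gives 20 µM as final concentration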
# Furin inhibitor = human furin inhibition; AID 463115; purified furin, fluorogenic substrate cleavage; P09958; actives 0.061% (n = 220,000); inhibition, % at 20 µM or 30 µM; in the data active means inhibition above about 25%
# NR2E3 ag-1 = activates human NR2E3 receptor; CHO-S Gal4-NCOR/VP16-NR2E3 two-hybrid, luciferase; inhibition of corepressor binding, % at 3.98 µM; actives 0.35% (n = 360,000); AID 602229;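 active means inhibition above the mean of all tested compounds plus 3 SD, cut at about 70% in these data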;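 further: 0% = DMSO with NR2E3 transfected cells and 100% = cells lacking NR2E3 construct; higher means lower luciferase signal from less NR2E3 corepressor binding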
# NR2E3 ag-2 = activates human photoreceptor nuclear receptor NR2E3; Q9Y5X4; GST-NR2E3/biotin-RetCOR TR-FRET, 1536-well; inhibition of corepressor binding, % at 4.78 µM; actives 0.12% (n = 320,000);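 active means percent inhibition above the cutoff of mean plus 3 SD of all tested compounds, set per screening campaign, cut at about 20% in these data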;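 further: 0% = DMSO wells and 100% = biotin wells as full block of FRET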
#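 System: GST-tagged NR2E3 plus biotinylated RetCOR corepressor; Amount: 1.35 nM GST-tagged NR2E3 final; Dosing: single nominal compound dose of 4.8 µM; Schedule: 5 h incubation at 4 °C; Technique: TR-FRET with europium anti-GST and streptavidin-D2, 340 nm excitation; Controls: biotin wells as high control, 0.6% DMSO wells as low control.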
# JMJD2C inh = blocks human GASC-1 demethylase activity | Q9H3R0 | GST-JMJD2C(1-420) H3K9me3 demethylation, DELFIA europium | inhibition, % at 2.35 µM | actives 0.069% (n = 330,000) | AID 2099;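 active means more than half of a compound's replicate wells show inhibition beyond 50%, single wells judged on their own value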;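 further: signal counts dimethyl H3K9 product captured on neutravidin plate; 0% = median of DMSO wells and 100% = 0.3 times that DMSO median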
# Target sequence (Q9H3R0 1-420 limits assumed): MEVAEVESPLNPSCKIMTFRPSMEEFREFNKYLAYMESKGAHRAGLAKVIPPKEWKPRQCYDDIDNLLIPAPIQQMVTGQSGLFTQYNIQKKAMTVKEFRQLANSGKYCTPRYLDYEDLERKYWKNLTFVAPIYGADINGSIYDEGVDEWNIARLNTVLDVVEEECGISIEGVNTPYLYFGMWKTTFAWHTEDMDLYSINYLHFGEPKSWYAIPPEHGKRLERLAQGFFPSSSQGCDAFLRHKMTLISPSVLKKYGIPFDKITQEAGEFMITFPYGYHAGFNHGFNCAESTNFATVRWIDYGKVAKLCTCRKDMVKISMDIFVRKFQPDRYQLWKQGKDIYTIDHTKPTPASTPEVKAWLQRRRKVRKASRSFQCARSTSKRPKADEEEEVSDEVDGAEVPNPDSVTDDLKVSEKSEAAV
# EP2 confirm = EP2 receptor cAMP induction, counter-screens negative | AID 1080 | calls only at 20 µM (by protocol) | shares compounds with EP2 mod | actives 47% (n = 1,300) | C6 glioma EP2 cells, cAMP HTRF induction; plus low (about EC15) PGE2 agonist;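 active means cAMP induction above 50% in the main assay while under 30% in all four parallel counter assays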;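 further: rat C6 glioma cells stably expressing human EP2 receptor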
# * = called active by the depositor; i = inactive; nt = no result shown; + = active, no number. This is a sample that favours compounds with a hit; in the whole collection about 1.3% have one here.
SMILES,EP2 mod,EP2 antag,Furin inhibitor,NR2E3 ag-1,NR2E3 ag-2,JMJD2C inh,EP2 confirm
CCc1cc(NCc2ccncc2)n2nc3nc(C)cc(C)c3c2n1,-36,nt,nt,nt,nt,nt,nt
CCOC(=O)c1c(NC(=O)c2cccnc2)sc(C)c1C,52,13,-10,-15,5,6,+
COc1ccc(NC(=O)Nc2cnccn2)c(OC)c1,nt,nt,nt,-9,-1,-3,nt
CSc1nc(NCc2ccco2)c2ccccc2n1,65*,16,-27,-18,-2,61,i
Cc1ccnc(SCC(=O)n2c3c(c4ccccc42)CC(C)CC3)n1 (stereo unspecified),74*,-7,-15,-3,-1,i,+
CCOC(=O)c1c(NC(=O)CSc2nnc(C)s2)sc2c1CCC(C)C2 (stereo unspecified),53,7,-3,-34,0,-21,i
CN1C(=O)c2cccc3c(S(=O)(=O)N4CCCCC4)ccc1c23,-43,10,nt,nt,nt,nt,nt
CCOC(=O)c1c(NC(=O)c2ccccc2Cl)sc2c1CCc1ccccc1-2,30,7,-6,-14,1,-3,nt
O=C1c2cccc(O)c2C(=O)c2c(O)cc(CO)cc21,nt,16,nt,nt,4,-10,nt
CCOC(=O)CC(=O)CSc1nc(-c2ccc3c(c2)OCO3)cc(C(F)(F)F)c1C#N,68*,7,-21,8,1,7,i
COCCOC(=O)c1c(C)oc2ccc(OCc3ccccc3)cc12,65*,8,8,4,-4,3,i
CCc1ccc(C2C(C#N)=C(N)SC(N)=C2C#N)cc1,14,12,0,11,17,2,nt
COc1ccc(NC(=O)c2ccccc2)cc1NS(=O)(=O)c1ccc(F)cc1,-5,3,-21,-22,3,-3,nt
COc1ccc(Cl)cc1C(=O)Nc1ccc(NC(C)=O)cc1,-2,6,-17,-30,0,-13,nt
O=C1CC(c2ccccc2)CC(=O)N1c1nn[nH]n1,10,8,nt,nt,nt,nt,nt
CC(Sc1ccc2ccccc2n1)C(=O)O (stereo unspecified),97*,nt,9,-14,nt,-13,i
COc1ccccc1NC(=O)c1ccccc1NS(=O)(=O)c1cccs1,-5,3,-17,11,3,-8,nt
CCOC(=O)c1cnn(-c2nc(-c3ccc(F)cc3)cs2)c1C(F)(F)F,65*,8,-8,19,4,-1,i
CCCCOC(=O)Sc1nc2ccccc2o1,71*,14,-12,-16,4,19,i
COc1ccc(NC(=O)CSc2nc(-c3ccc(OC)c(OC)c3)cc(C(F)(F)F)n2)c(C)c1,-79,14,nt,nt,nt,nt,nt
O=[N+]([O-])c1ccc(Cl)c2c1C1C=CCC1C(c1ccccn1)N2 (stereo unspecified),75*,11,-19,-19,2,-13,+
CC(=O)NC(c1ccccc1)c1cccnc1 (stereo unspecified),70*,6,-25,12,-1,0,i
Cc1ccc(Oc2nc(-c3ccccc3)ncc2S(C)(=O)=O)cc1,75*,15,-31,3,1,23,i
CCOC(=O)c1cnc2ccc(OCC)cc2c1N(C)Cc1ccccc1,90*,5,-4,-31,2,1,+
Cc1cc(C)c(S(=O)(=O)c2ccccc2)c(OC(=O)c2cc(F)c(F)cc2Cl)n1,73*,28,-17,-4,0,16,i
CC(C)=CCC/C(C)=C/CC/C(C)=C/CSc1ccccc1C(=O)O,73*,9,nt,nt,nt,nt,i
